# Results from ChEMBL document CHEMBL5724801, “EUbOPEN Chemogenomics Library - Multiplex” (2024).
# Values joined by “and” are separate entries in the source; they are usually repeats but may differ in a detail not shown here. Identical values can stand only once.
# System: U2OS
# Assay: Multiplex assay against U2OS
# Type: toxicity, cell-based
# Conditions: human
# Method in brief: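 Tubulin, mitochondrial-mass and membrane-permeability phenotypes are per cents of healthy-nucleus cells. Cells were gated by CellPathfinder machine learning into Hoechst high-intensity objects or normal cells, normal cells into healthy, pyknosed or fragmented nuclei, and pyknosed cells into mitotic or apoptotic. Before that, live cells stained at seeding with Hoechst33342, BioTracker Green Microtubule Cytoskeleton Dye, MitoTracker Red and Annexin V Alexa Fluor 680 were imaged on a CQ1 microscope at 37°C and 5% CO2 after compound addition.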
# [1] = 12 h, 1 µM, compound concentration 1 uM
# [2] = 12 h, 10 µM, compound concentration 10 uM
# [3] = 24 h, 1 µM, compound concentration 1 uM
# [4] = 24 h, 10 µM, compound concentration 10 uM
# [5] = 48 h, 1 µM, compound concentration 1 uM
# [6] = 48 h, 10 µM, compound concentration 10 uM
structure (smiles),measurement,setting,value
C[C@@H]1C[C@H]2[C@@H]3CCC4=CC(=O)C=C[C@]4(C)[C@@]3(F)[C@@H](O)C[C@]2(C)[C@@]1(O)C(=O)CO [DEXAMETHASONE],Population Apoptotic (%),[1],77% and 80%
same,Population Fragmented Nuclei (%),[1],21% and 20%
same,Population Healthy Nuclei (%),[1],70% and 75%
same,Population Hoechst High Intensity Objects (%),[1],2% and 0%
same,Population Membrane Permeable-Phenotype (%),[1],2% and 4%
same,Population Mitochondria Different-Phenotype (%),[1],0% and 1%
same,Population Mitotic Cells (%),[1],22% and 20%
same,Population Normal (%),[1],97% and 99%
same,Population Pyknosed Nuclei (%),[1],7% and 4%
same,Population Tubulin-Different-Phenotype (%),[1],1% and 3%
same,Total Cell Count,[1],238 and 124
same,Population Apoptotic (%),[2],80% and 84%
same,Population Fragmented Nuclei (%),[2],20% and 16%
same,Population Healthy Nuclei (%),[2],69% and 76%
same,Population Hoechst High Intensity Objects (%),[2],2% and 0%
same,Population Membrane Permeable-Phenotype (%),[2],6% and 7%
same,Population Mitochondria Different-Phenotype (%),[2],1% and 2%
same,Population Mitotic Cells (%),[2],19% and 15%
same,Population Normal (%),[2],97% and 100%
same,Population Pyknosed Nuclei (%),[2],9% and 7%
same,Population Tubulin-Different-Phenotype (%),[2],2% and 3%
same,Total Cell Count,[2],319
same,Population Apoptotic (%),[3],96% and 90%
same,Population Fragmented Nuclei (%),[3],19% and 18%
same,Population Healthy Nuclei (%),[3],71% and 73%
same,Population Hoechst High Intensity Objects (%),[3],2%
same,Population Membrane Permeable-Phenotype (%),[3],4% and 6%
same,Population Mitochondria Different-Phenotype (%),[3],2% and 0%
same,Population Mitotic Cells (%),[3],4% and 9%
same,Population Normal (%),[3],97%
same,Population Pyknosed Nuclei (%),[3],8% and 7%
same,Population Tubulin-Different-Phenotype (%),[3],2% and 4%
same,Total Cell Count,[3],288
same,Population Apoptotic (%),[4],82% and 75%
same,Population Fragmented Nuclei (%),[4],17% and 14%
same,Population Healthy Nuclei (%),[4],74% and 79%
same,Population Hoechst High Intensity Objects (%),[4],1% and 0%
same,Population Membrane Permeable-Phenotype (%),[4],6%
same,Population Mitochondria Different-Phenotype (%),[4],0% and 2%
same,Population Mitotic Cells (%),[4],17% and 25%
same,Population Normal (%),[4],98% and 99%
same,Population Pyknosed Nuclei (%),[4],7% and 5%
same,Population Tubulin-Different-Phenotype (%),[4],2%
same,Total Cell Count,[4],378 and 219
same,Population Apoptotic (%),[5],84% and 71%
same,Population Fragmented Nuclei (%),[5],20% and 17%
same,Population Healthy Nuclei (%),[5],72% and 74%
same,Population Hoechst High Intensity Objects (%),[5],1% and 2%
same,Population Membrane Permeable-Phenotype (%),[5],1% and 3%
same,Population Mitochondria Different-Phenotype (%),[5],1% and 3%
same,Population Mitotic Cells (%),[5],16% and 28%
same,Population Normal (%),[5],98% and 97%
same,Population Pyknosed Nuclei (%),[5],6% and 7%
same,Population Tubulin-Different-Phenotype (%),[5],0% and 4%
same,Total Cell Count,[5],391 and 186
same,Population Apoptotic (%),[6],92% and 86%
same,Population Fragmented Nuclei (%),[6],14% and 16%
same,Population Healthy Nuclei (%),[6],77% and 76%
same,Population Hoechst High Intensity Objects (%),[6],2%
same,Population Membrane Permeable-Phenotype (%),[6],4% and 5%
same,Population Mitochondria Different-Phenotype (%),[6],1% and 0%
same,Population Mitotic Cells (%),[6],7% and 13%
same,Population Normal (%),[6],97%
same,Population Pyknosed Nuclei (%),[6],8% and 7%
same,Population Tubulin-Different-Phenotype (%),[6],1%
same,Total Cell Count,[6],497 and 294
